# Results pooled from the literature.
# Protocols differ between the studies behind these lines.
# Cell line: HT-29
# Observed: cell growth or viability
Compound,method,concentration,inhibition [%]
COc1ccc(C2=Nn3c(NN=C4C(=O)Nc5ccc(OC)cc54)nnc3SC2)cc1,SRB,10 µM,24
COc1ccc(C(=O)/C=C/c2ccc3ccccc3c2)cc1S(N)(=O)=O,SRB,10 µM,126
O=C1Nc2ccc(Br)cc2/C1=N/NC(=O)c1cc2ccccc2[nH]1,,30 µM,64.5
COc1cc2ncnc(NN=C3C(=O)Nc4ccc(Br)cc43)c2cc1OC,,10 µM,18.6
CN1C(=O)/C(=N\NC(=O)c2cc3ccccc3[nH]2)c2ccccc21,,30 µM,78.5
COc1ccc(C2=Nn3c(NN=C4C(=O)Nc5ccc(Cl)cc54)nnc3SC2)cc1,SRB,10 µM,27
COc1ccc(C(=O)/C=C/c2c(F)cccc2Cl)cc1S(N)(=O)=O,SRB,10 µM,92
CN1C(=O)/C(=N\NC(=O)c2cc3ccccc3[nH]2)c2cc(Cl)ccc21,,30 µM,92.4
COc1ccc2c(c1)C(=NNc1nnc(Cc3ccccc3)c3ccccc13)C(=O)N2,,30 µM,9.3
CN1C(=O)/C(=N\NC(=O)c2cc3ccccc3[nH]2)c2cc(F)ccc21,,30 µM,91.3
COc1ccc(C(=O)/C=C/c2cccc(Br)c2)cc1S(N)(=O)=O,SRB,10 µM,156
COc1cc2ncnc(NN=C3C(=O)Nc4ccc(F)cc43)c2cc1OC,,10 µM,13.2
COc1ccc(C(=O)/C=C/c2ccc3c(c2)OCCO3)cc1S(N)(=O)=O,SRB,10 µM,67
COc1ccc(-c2nc(NN=C3C(=O)Nc4ccccc43)c3ccccc3n2)cc1OC,,30 µM,38.1
COc1ccc(C(=O)/C=C/c2cc3c(cc2Br)OCO3)cc1S(N)(=O)=O,SRB,10 µM,100
CN1C(=O)/C(=N\NC(=O)c2cc3ccccc3[nH]2)c2cc(Br)ccc21,,30 µM,95.2
COc1ccc2c(c1)C(=NNc1nc3ccccc3n(C)c1=O)C(=O)N2,,30 µM,48.5
COc1ccc(C(=O)/C=C/c2ccc(Cl)c(Cl)c2)cc1S(N)(=O)=O,SRB,10 µM,150
COc1ccc(-c2nc(NN=C3C(=O)Nc4ccc(F)cc43)c3ccccc3n2)cc1OC,,30 µM,9.6
CCN(CC)CCNC(=O)c1c(C)[nH]c(/C=C2\C(=O)Nc3ccc(F)cc32)c1C,,30 µM,59.5
